# Assay: Single ascending dose part
# Assay type: in vivo, human
# Method in brief: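 Healthy men in an interlocking two-cohort, four-period crossover. Each period was randomized 3:1 (6 active, 2 placebo); each participant received three ascending single oral doses and one placebo, each after a moderate-fat meal (~600 calories, ~30% fat). Two sentinel participants per period were dosed first, with a 24-h safety review before the rest. Monitoring covered AEs, vitals, ECGs, labs, physical exams, and GI/hepatobiliary abnormalities. AEs were MedDRA-coded and summarized descriptively.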
# [1] = Part 1, across all drug doses in the 20 participants
structure (smiles),measurement,setting,value
C=C(C)[C@@H]1CC[C@]2(NCCN3CCS(=O)(=O)CC3)CC[C@]3(C)[C@H](CC[C@@H]4[C@@]5(C)CC=C(C6=CC[C@@](CF)(C(=O)O)CC6)C(C)(C)[C@@H]5CC[C@]43C)[C@@H]12 [GSK3640254],"most common AEs: contact dermatitis, number of events",[1],five
same,"most common AEs: diarrhea, number of events",[1],four
same,"most common AEs: dizziness, number of events",[1],four
same,"most common AEs: headache, number of events",[1],eight
same,"most common AEs: nasopharyngitis, number of events",[1],three
same,participants reporting GI AEs,"Part 1, eleven GI AEs in six participants",30%
same,"adverse drug reactions, number",across both parts of the study (total includes placebo periods per Table 3),12
same,trends in laboratory values or vital sign parameters,across doses in either part of the study,no clinically significant trends in laboratory values or vital sign parameters
same,deaths or serious AEs,single and multiple ascending doses,no deaths or serious AEs were reported
same,Adverse event: Any event,single dose 1 mg (N = 6),3 (50) n (%)
same,Adverse event: Contact dermatitis,single dose 1 mg (N = 6),1 (17) n (%)
same,Adverse event: Cough,single dose 1 mg (N = 6),0 n (%)
same,Adverse event: Diarrhea,single dose 1 mg (N = 6),0 n (%)
same,Adverse event: Dizziness,single dose 1 mg (N = 6),1 (17) n (%)
same,Adverse event: Gastrointestinal disorders,single dose 1 mg (N = 6),1 (17) n (%)
same,Adverse event: Headache,single dose 1 mg (N = 6),1 (17) n (%)
same,Adverse event: Increased transaminases,single dose 1 mg (N = 6),0 n (%)
same,Adverse event: Nasal obstruction,single dose 1 mg (N = 6),0 n (%)
same,Adverse event: Nasopharyngitis,single dose 1 mg (N = 6),0 n (%)
same,Adverse event: Nightmare,single dose 1 mg (N = 6),0 n (%)
same,Adverse event: Viral infection,single dose 1 mg (N = 6),0 n (%)
same,Adverse event: Vomiting,single dose 1 mg (N = 6),0 n (%)
same,Adverse event: Any event,single dose 3 mg (N = 6),2 (33) n (%)
same,Adverse event: Contact dermatitis,single dose 3 mg (N = 6),1 (17) n (%)
same,Adverse event: Cough,single dose 3 mg (N = 6),0 n (%)
same,Adverse event: Diarrhea,single dose 3 mg (N = 6),0 n (%)
same,Adverse event: Dizziness,single dose 3 mg (N = 6),1 (17) n (%)
same,Adverse event: Gastrointestinal disorders,single dose 3 mg (N = 6),0 n (%)
same,Adverse event: Headache,single dose 3 mg (N = 6),0 n (%)
same,Adverse event: Increased transaminases,single dose 3 mg (N = 6),0 n (%)
same,Adverse event: Nasal obstruction,single dose 3 mg (N = 6),0 n (%)
same,Adverse event: Nasopharyngitis,single dose 3 mg (N = 6),0 n (%)
same,Adverse event: Nightmare,single dose 3 mg (N = 6),1 (17) n (%)
same,Adverse event: Viral infection,single dose 3 mg (N = 6),0 n (%)
same,Adverse event: Vomiting,single dose 3 mg (N = 6),0 n (%)
same,Adverse event: Any event,single dose 10 mg (N = 6),4 (67) n (%)
same,Adverse event: Contact dermatitis,single dose 10 mg (N = 6),1 (17) n (%)
same,Adverse event: Cough,single dose 10 mg (N = 6),1 (17) n (%)
same,Adverse event: Diarrhea,single dose 10 mg (N = 6),1 (17) n (%)
same,Adverse event: Dizziness,single dose 10 mg (N = 6),1 (17) n (%)
same,Adverse event: Gastrointestinal disorders,single dose 10 mg (N = 6),1 (17) n (%)
same,Adverse event: Headache,single dose 10 mg (N = 6),1 (17) n (%)
same,Adverse event: Increased transaminases,single dose 10 mg (N = 6),0 n (%)
same,Adverse event: Nasal obstruction,single dose 10 mg (N = 6),1 (17) n (%)
same,Adverse event: Nasopharyngitis,single dose 10 mg (N = 6),1 (17) n (%)
same,Adverse event: Nightmare,single dose 10 mg (N = 6),0 n (%)
same,Adverse event: Viral infection,single dose 10 mg (N = 6),1 (17) n (%)
same,Adverse event: Vomiting,single dose 10 mg (N = 6),0 n (%)
same,Adverse event: Any event,single dose 30 mg (N = 6),3 (50) n (%)
same,Adverse event: Contact dermatitis,single dose 30 mg (N = 6),0 n (%)
same,Adverse event: Cough,single dose 30 mg (N = 6),0 n (%)
same,Adverse event: Diarrhea,single dose 30 mg (N = 6),1 (17) n (%)
same,Adverse event: Dizziness,single dose 30 mg (N = 6),0 n (%)
same,Adverse event: Gastrointestinal disorders,single dose 30 mg (N = 6),1 (17) n (%)
same,Adverse event: Headache,single dose 30 mg (N = 6),1 (17) n (%)
same,Adverse event: Increased transaminases,single dose 30 mg (N = 6),0 n (%)
same,Adverse event: Nasal obstruction,single dose 30 mg (N = 6),0 n (%)
same,Adverse event: Nasopharyngitis,single dose 30 mg (N = 6),0 n (%)
same,Adverse event: Nightmare,single dose 30 mg (N = 6),0 n (%)
same,Adverse event: Viral infection,single dose 30 mg (N = 6),0 n (%)
same,Adverse event: Vomiting,single dose 30 mg (N = 6),0 n (%)
same,Adverse event: Any event,single dose 100 mg (N = 6),3 (50) n (%)
same,Adverse event: Contact dermatitis,single dose 100 mg (N = 6),0 n (%)
same,Adverse event: Cough,single dose 100 mg (N = 6),1 (17) n (%)
same,Adverse event: Diarrhea,single dose 100 mg (N = 6),2 (33) n (%)
same,Adverse event: Dizziness,single dose 100 mg (N = 6),0 n (%)
same,Adverse event: Gastrointestinal disorders,single dose 100 mg (N = 6),2 (33) n (%)
same,Adverse event: Headache,single dose 100 mg (N = 6),2 (33) n (%)
same,Adverse event: Increased transaminases,single dose 100 mg (N = 6),0 n (%)
same,Adverse event: Nasal obstruction,single dose 100 mg (N = 6),0 n (%)
same,Adverse event: Nasopharyngitis,single dose 100 mg (N = 6),1 (17) n (%)
same,Adverse event: Nightmare,single dose 100 mg (N = 6),0 n (%)
same,Adverse event: Viral infection,single dose 100 mg (N = 6),1 (17) n (%)
same,Adverse event: Vomiting,single dose 100 mg (N = 6),2 (33) n (%)
same,Adverse event: Any event,single dose 200 mg (N = 6),4 (67) n (%)
same,Adverse event: Contact dermatitis,single dose 200 mg (N = 6),1 (17) n (%)
same,Adverse event: Cough,single dose 200 mg (N = 6),0 n (%)
same,Adverse event: Diarrhea,single dose 200 mg (N = 6),0 n (%)
same,Adverse event: Dizziness,single dose 200 mg (N = 6),0 n (%)
same,Adverse event: Gastrointestinal disorders,single dose 200 mg (N = 6),0 n (%)
same,Adverse event: Headache,single dose 200 mg (N = 6),1 (17) n (%)
same,Adverse event: Increased transaminases,single dose 200 mg (N = 6),1 (17) n (%)
same,Adverse event: Nasal obstruction,single dose 200 mg (N = 6),0 n (%)
same,Adverse event: Nasopharyngitis,single dose 200 mg (N = 6),0 n (%)
same,Adverse event: Nightmare,single dose 200 mg (N = 6),0 n (%)
same,Adverse event: Viral infection,single dose 200 mg (N = 6),0 n (%)
same,Adverse event: Vomiting,single dose 200 mg (N = 6),0 n (%)
same,Adverse event: Any event,single dose 400 mg (N = 6),4 (67) n (%)
same,Adverse event: Contact dermatitis,single dose 400 mg (N = 6),1 (17) n (%)
same,Adverse event: Cough,single dose 400 mg (N = 6),0 n (%)
same,Adverse event: Diarrhea,single dose 400 mg (N = 6),0 n (%)
same,Adverse event: Dizziness,single dose 400 mg (N = 6),0 n (%)
same,Adverse event: Gastrointestinal disorders,single dose 400 mg (N = 6),1 (17) n (%)
same,Adverse event: Headache,single dose 400 mg (N = 6),2 (33) n (%)
same,Adverse event: Increased transaminases,single dose 400 mg (N = 6),0 n (%)
same,Adverse event: Nasal obstruction,single dose 400 mg (N = 6),0 n (%)
same,Adverse event: Nasopharyngitis,single dose 400 mg (N = 6),1 (17) n (%)
same,Adverse event: Nightmare,single dose 400 mg (N = 6),0 n (%)
same,Adverse event: Viral infection,single dose 400 mg (N = 6),0 n (%)
same,Adverse event: Vomiting,single dose 400 mg (N = 6),0 n (%)
same,Adverse event: Any event,single dose 700 mg (N = 6),1 (17) n (%)
same,Adverse event: Contact dermatitis,single dose 700 mg (N = 6),0 n (%)
same,Adverse event: Cough,single dose 700 mg (N = 6),0 n (%)
same,Adverse event: Diarrhea,single dose 700 mg (N = 6),0 n (%)
same,Adverse event: Dizziness,single dose 700 mg (N = 6),1 (17) n (%)
same,Adverse event: Gastrointestinal disorders,single dose 700 mg (N = 6),0 n (%)
same,Adverse event: Headache,single dose 700 mg (N = 6),0 n (%)
same,Adverse event: Increased transaminases,single dose 700 mg (N = 6),0 n (%)
same,Adverse event: Nasal obstruction,single dose 700 mg (N = 6),0 n (%)
same,Adverse event: Nasopharyngitis,single dose 700 mg (N = 6),0 n (%)
same,Adverse event: Nightmare,single dose 700 mg (N = 6),0 n (%)
same,Adverse event: Viral infection,single dose 700 mg (N = 6),0 n (%)
same,Adverse event: Vomiting,single dose 700 mg (N = 6),0 n (%)
